Screening results deposited in PubChem BioAssay by several laboratories.
p47phox inh – inhibitors of human p47phox binding; P14598; p47phox/p22phox peptide binding, fluorescence polarization, 2 h; inhibition, % at 24.7 µM; hit rate 0.53% among 220,000; AID 1274;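 active = inhibition above about 30%, limit read from the data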;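 note: 0% = p47phox with labelled peptide and 100% = labelled peptide alone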
ABCG2 block – human ABCG2 inhibition, ABCB1 as counter-screen | IgMXP3 cells, JC-1 efflux, flow cytometry | inhibition, % at 6.6 µM | hit rate 0.1% among 190,000 | AID 1325;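 active = inhibition above 80%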;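 note: 0% = DMSO and 100% = nicardipine control wells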
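Incubation: cells with compound and JC-1, 10 min at 25 °C, rotating, no wash / Test system: IgMXP3 (ABCG2) plus far-red-tagged CCRF-Adr (ABCB1) cells / Compound dosing: one concentration, 6.6 µM final / Also added: JC-1 fluorescent substrate / Evaluation: efflux inhibition in percent versus controls / Detection: flow cytometry, 530 nm JC-1 signal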
Furin inhibitor – blocks human furin protease activity; P09958; purified furin, fluorogenic substrate cleavage; inhibition, % at 20 µM or 30 µM; hit rate 0.061% among 220,000; in the data active = inhibition above about 25%
HSV replic up – increases HSV replication in cells. HSV replication augmentation in cells, fold increase. maximum fold increase. hit rate 0.005% among 220,000. AID 1956; in the data active = maximum fold increase above about 1.5; tested in PC3 cells
Arbovirus inh – blocks arbovirus infection; arbovirus infection cell-based antiviral screen; inhibition, % at 10 µM; hit rate 0.37% among 200,000; AID 1251; in the data active = inhibition above about 30%
ABCB1 block – human ABCB1 inhibition, ABCG2 as counter-screen; P08183; CCRF-Adr cells, JC-1 efflux, flow cytometry; inhibition, % at 6.6 µM; hit rate 0.067% among 190,000; in the data active = inhibition above about 40%;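 note: 0% = vehicle and 100% = reference inhibitor; higher value means more JC-1 retained so stronger ABCB1 efflux block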
Target sequence (P08183 whole entry, looked up): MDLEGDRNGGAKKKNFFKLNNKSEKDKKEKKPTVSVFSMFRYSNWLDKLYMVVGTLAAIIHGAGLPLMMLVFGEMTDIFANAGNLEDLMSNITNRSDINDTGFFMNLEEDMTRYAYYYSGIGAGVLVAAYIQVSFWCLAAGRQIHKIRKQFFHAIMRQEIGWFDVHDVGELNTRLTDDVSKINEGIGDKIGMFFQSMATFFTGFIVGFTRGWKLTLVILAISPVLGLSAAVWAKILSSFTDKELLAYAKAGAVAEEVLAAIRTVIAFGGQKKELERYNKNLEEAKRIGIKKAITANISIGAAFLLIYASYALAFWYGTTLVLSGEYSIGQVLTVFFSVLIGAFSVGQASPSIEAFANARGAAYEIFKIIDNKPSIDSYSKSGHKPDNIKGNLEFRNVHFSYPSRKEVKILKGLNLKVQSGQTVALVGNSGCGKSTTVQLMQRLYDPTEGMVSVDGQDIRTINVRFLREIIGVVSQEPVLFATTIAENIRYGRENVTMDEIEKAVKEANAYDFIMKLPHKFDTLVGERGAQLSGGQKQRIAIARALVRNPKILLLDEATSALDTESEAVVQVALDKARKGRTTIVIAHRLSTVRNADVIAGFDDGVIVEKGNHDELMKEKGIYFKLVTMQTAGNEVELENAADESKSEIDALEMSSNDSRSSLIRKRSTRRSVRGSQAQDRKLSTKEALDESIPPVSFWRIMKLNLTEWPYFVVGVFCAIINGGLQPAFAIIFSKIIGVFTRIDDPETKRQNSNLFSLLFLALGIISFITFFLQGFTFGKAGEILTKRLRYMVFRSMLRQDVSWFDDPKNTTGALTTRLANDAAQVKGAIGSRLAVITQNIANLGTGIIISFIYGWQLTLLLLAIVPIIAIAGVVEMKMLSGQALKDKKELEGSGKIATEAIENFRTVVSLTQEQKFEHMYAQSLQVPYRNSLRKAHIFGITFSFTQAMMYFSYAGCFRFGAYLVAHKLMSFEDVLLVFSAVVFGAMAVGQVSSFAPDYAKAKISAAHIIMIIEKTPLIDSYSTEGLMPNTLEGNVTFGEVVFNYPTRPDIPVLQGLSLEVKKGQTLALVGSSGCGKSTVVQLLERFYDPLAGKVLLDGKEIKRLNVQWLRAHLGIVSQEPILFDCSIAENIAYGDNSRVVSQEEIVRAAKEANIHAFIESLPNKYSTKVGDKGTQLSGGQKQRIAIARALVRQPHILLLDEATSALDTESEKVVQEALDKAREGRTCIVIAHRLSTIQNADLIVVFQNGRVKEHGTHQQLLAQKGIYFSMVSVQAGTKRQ
* marks the source's active call; other numbers are inactive results; i = inactive; ? = inconclusive; · = no result shown; + = active, no number. This is a sample that favours compounds with a hit; in the whole collection about 0.95% have one here.

SMILES	p47phox inh	ABCG2 block	Furin inhibitor	HSV replic up	Arbovirus inh	ABCB1 block
O=C1CC(N2CCN(C3CC(=O)N(CCc4ccccc4)C3=O)CC2)C(=O)N1CCc1ccccc1 (stereo not drawn)	-10.5	-1.3	-13.9	i	-0.8	1.1
COc1ccc(-c2cc(-c3ccccc3O)[nH]n2)cc1OC	-22.6	7.2	-5.1	i	26.2	1.4
Cn1c(=O)cc2c3c(c(N4CCCCC4)ccc31)C(=O)c1ccccc1-2	34.5*	·	-6.1	i	·	·
Cc1cccc(NCC(=O)NNC(=S)Nc2ccccc2)c1	8.2	-0.6	-34.8	i	-1.9	-0.3
Cc1nn(-c2ccccc2)c(Cl)c1/C=N/NC(=O)CCNc1n[nH]c(=O)[nH]c1=O	-6.8	·	-10.3	i	·	·
O=c1[nH]cnc(O)c1C(c1ccc2c(c1)OCO2)c1c(O)nc[nH]c1=O	-6.1	7.2	-17.4	i	5.1	0.2
Cc1ccccc1CSc1nnc(NC(=O)C2COc3ccccc3O2)s1 (stereo not drawn)	0.3	2.4	1.1	i	48.2*	0.0
Cc1cc(NC(=O)c2ccc([N+](=O)[O-])cc2)n(C)n1	-8.9	·	-17.2	i	·	·
O=C(Nc1ccc2oc(=O)ccc2c1)c1cc2ccccc2o1	32.2*	-0.6	-18.8	i	-3.9	-0.1
COc1ccc(C2=Nc3cccc4cccc(c34)N2)cc1	-19.8	2.5	-9.7	·	-2.5	0.9
CCOc1ccc(C(=O)Nc2cc(NC(=O)c3ccc(OCC)c(Cl)c3)cc(C(=O)O)c2)cc1Cl	-46.7	-3.5	-30.6	i	87.9*	-1.1
Oc1cccc2cc3cccc(O)c3c(O)c12	20.8	-0.8	-23.9	i	1.9	-0.5
CCOC(=O)c1cc(C(=O)OCC)c(=O)[nH]c1C	-3.1	-1.5	-26.1	i	2.7	-0.7
O=C(CN(Cc1ccccc1)C(=O)CSc1nnc(COc2ccccc2)o1)NC1CCCC1	3.7	2.3	-17.4	?	10.3	5.9
O=C(Cc1ccc(Cl)c(Cl)c1)Nc1cccc(S(=O)(=O)N2CCOCC2)c1	-13.2	-0.6	-23.8	i	-12.9	-0.2
CC(C)(C)c1ccc(OCC(=O)NNC(=O)CCc2ccccc2)cc1	60.6*	0.2	-15.9	·	15.9	0.0
CCNc1ncnc2c1cnn2C	-1.4	3.8	-26.6	i	4.5	1.0
CCCCCc1ccc(OCCOCCn2c[n+](C)c3ccccc32)c(CCCCC)c1	75.4*	5.6	-6.2	i	-31.1	-2.1
CC(C)/C=C1\CC/C(=C\c2ccc(N(C)C)cc2)C1=O	-115.8	42.9	-18.1	i	-21.8	11.8
Oc1ccc(Br)cc1-c1cc(-c2ccccc2)n[nH]1	-20.4	1.8	-22.1	i	36.1*	-0.6
COCC(=O)N(C)c1nnc(-c2ccccn2)s1	-5.0	3.3	-17.7	i	5.3	0.6
O=Cc1ccc(OC(=O)c2cccnc2)cc1	-2.7	1.2	-18.9	i	9.4	0.0
CC(C)c1ccc(/C=C2\CC/C(=C\C=N\N(C)C)C2=O)cc1	76.4*	7.9	-6.5	·	5.1	0.8
O=S(=O)(c1ccccc1)c1nc(NCc2cccnc2)sc1Cl	-10.3	9.9	-26.6	i	-29.9	0.7
O=C1/C(=C/c2ccc([N+](=O)[O-])cc2)C=C(c2ccccc2)N1c1ccc(O)cc1	55.6*	-0.1	-21.9	i	-41.0	-0.1
SMILES	p47phox inh	ABCG2 block	Furin inhibitor	HSV replic up	Arbovirus inh	ABCB1 block
COc1ccc(C2C=C(c3ccc(C)cc3)Nc3ncnn32)cc1 (stereo not drawn)	1.0	0.8	-21.1	·	86.3*	0.4
COC(=O)c1sc(S(=O)(=O)Nc2ccc(C)c(C)c2)c(C(=O)OC)c1C	-7.7	-0.6	-5.4	i	9.0	-0.2
CCOC(=O)C1=C(Cc2ccc(OC)cc2)C(=O)c2ccccc2C1=O	92.7*	-0.6	-11.6	·	-45.9	0.3
O=C(c1cc(-c2ccccc2O)on1)N1CCc2ccccc2C1	-1.6	0.9	-9.6	i	33.5*	0.2
CCOC(=O)c1nn(-c2ccccc2C)c2nc(Nc3ccccc3)cc(=O)n12	-2.4	-3.3	-2.9	i	7.0	-0.2
CCCCCCc1cc2cc(C(=O)Nc3ccc(OC)cc3)c(=O)oc2cc1O	-1.1	0.4	-16.0	i	46.8*	-0.1
Clc1ccccc1Cc1noc(CN2CCN(c3cnccn3)CC2)n1	31.6*	1.5	-13.3	i	3.4	-0.8
O=S(=O)(c1ccc(-c2nnc(SCc3ccccc3)o2)cc1)N1CCCC1	42.1*	3.7	-32.8	i	-5.0	0.9
COC(=O)c1cc(Br)c(=O)n(CCc2ccc(F)cc2)c1	-2.6	6.4	-9.9	i	2.8	0.5
CCOC(=O)C1=C(c2ccccc2)NC(N)=NC1c1ccc(OCc2ccc(Cl)cc2)c(OC)c1 (stereo not drawn)	70.7*	·	-6.7	i	·	·
COc1ccc2[nH]c3c4c(ccc3c2c1)C(=O)C=CC4=O	30.5*	·	-1.7	i	·	·
N=C(N=C(N)N)N1CCc2ccccc21	-4.3	1.9	-17.3	i	0.5	0.3
CCc1ccc(S(=O)(=O)/N=C2/C=C(Sc3ncn[nH]3)C(=O)c3ccccc32)cc1	55.2*	-4.7	-3.8	·	-37.1	-0.3
CCOC(=O)c1nn(-c2cccc(OC)c2)c2nc(Nc3ccccc3)cc(=O)n12	-5.1	1.8	-10.5	i	-8.1	0.9
Cc1ccc2cc3c(N)c4c(C)ccc(C)c4nc3nc2c1	31.0*	3.1	-13.6	i	3.4	-0.5
COc1ccc(CNC(=O)C2CCCN(c3nccc(C)n3)C2)cc1 (stereo not drawn)	-10.6	1.4	-2.3	i	1.5	0.5
CCNc1c2c3c(cccc3n(C)c1=O)C(=O)c1ccccc1-2	-214.6	4.4	-12.1	·	-15.5	2.3
CCOc1ccc(CNc2ccc3c(c2)nc(C)n3C)cc1	-33.7	0.6	-17.4	i	43.6*	0.7
Nc1c(C(=O)O)ccc2c1C(=O)c1ccccc1C2=O	76.8*	5.5	-22.6	?	-6.6	-0.1
COc1ccccc1/C=N/NC(=O)CN(C1=NS(=O)(=O)c2ccccc21)c1ccccc1	-9.2	2.7	-5.3	i	-0.1	0.3
O=C(Nc1ccc2c(c1)oc1ccc(S(=O)(=O)N3CCCC3)cc12)C1CC1	-8.8	109.9*	-10.7	i	9.0	-1.1
NC(=O)CN(c1ccc([N+](=O)[O-])cc1)S(=O)(=O)c1ccccc1	1.6	3.2	-24.0	i	5.0	0.9
O=C(NNS(=O)(=O)c1ccccc1[N+](=O)[O-])c1ccc(F)cc1	0.6	-0.2	-31.2	i	2.6	-0.1
COc1cccc(-n2nc3c(=O)n(Cc4ccccc4Cl)nc(C)c3c2C)c1	84.1*	-0.4	-22.0	i	-18.4	-0.2
